Assay results: ChEMBL document CHEMBL1914352, “Design, synthesis, docking, and biological evaluation of novel diazide-containing isoxazole- and pyrazole-based histone deacetylase probes” (J Med Chem, 2011)
pIC50: −log10 of the molar value. Calls of active or inactive are those of the source. No cut-off for these calls is given here.

Tests used:
[1] = molecular target: T1, Matrix metalloproteinase-14 (Homo sapiens, UniProt P50281); experiment: Inhibition of MMP14
[2] = molecular target: T2, Matrix metalloproteinase-9 (Homo sapiens, UniProt P14780); experiment: Inhibition of MMP9
T2 sequence (P14780 whole entry): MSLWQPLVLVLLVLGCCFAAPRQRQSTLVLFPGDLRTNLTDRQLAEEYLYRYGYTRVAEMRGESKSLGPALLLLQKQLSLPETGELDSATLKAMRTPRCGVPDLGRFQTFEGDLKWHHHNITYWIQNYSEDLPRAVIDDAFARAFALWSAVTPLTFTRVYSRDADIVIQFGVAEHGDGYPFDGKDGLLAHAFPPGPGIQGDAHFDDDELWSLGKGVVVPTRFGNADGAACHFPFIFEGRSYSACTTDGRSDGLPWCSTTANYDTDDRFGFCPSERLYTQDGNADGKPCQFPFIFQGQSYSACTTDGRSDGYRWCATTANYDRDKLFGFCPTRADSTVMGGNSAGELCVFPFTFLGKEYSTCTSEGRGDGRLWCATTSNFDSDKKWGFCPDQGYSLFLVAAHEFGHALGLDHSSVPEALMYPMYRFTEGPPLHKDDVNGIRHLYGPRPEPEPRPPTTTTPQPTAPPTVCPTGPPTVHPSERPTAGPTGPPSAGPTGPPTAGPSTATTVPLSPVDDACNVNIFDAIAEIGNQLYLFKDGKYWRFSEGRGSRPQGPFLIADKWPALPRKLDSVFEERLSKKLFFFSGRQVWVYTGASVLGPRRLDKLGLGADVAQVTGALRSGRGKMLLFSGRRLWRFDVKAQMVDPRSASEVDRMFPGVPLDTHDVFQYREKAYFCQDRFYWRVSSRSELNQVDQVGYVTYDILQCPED

Stromelysin-1 = Stromelysin-1 (Homo sapiens, UniProt P08254); experiment: Inhibition of MMP3
Chain of Stromelysin-1 (P08254 whole entry): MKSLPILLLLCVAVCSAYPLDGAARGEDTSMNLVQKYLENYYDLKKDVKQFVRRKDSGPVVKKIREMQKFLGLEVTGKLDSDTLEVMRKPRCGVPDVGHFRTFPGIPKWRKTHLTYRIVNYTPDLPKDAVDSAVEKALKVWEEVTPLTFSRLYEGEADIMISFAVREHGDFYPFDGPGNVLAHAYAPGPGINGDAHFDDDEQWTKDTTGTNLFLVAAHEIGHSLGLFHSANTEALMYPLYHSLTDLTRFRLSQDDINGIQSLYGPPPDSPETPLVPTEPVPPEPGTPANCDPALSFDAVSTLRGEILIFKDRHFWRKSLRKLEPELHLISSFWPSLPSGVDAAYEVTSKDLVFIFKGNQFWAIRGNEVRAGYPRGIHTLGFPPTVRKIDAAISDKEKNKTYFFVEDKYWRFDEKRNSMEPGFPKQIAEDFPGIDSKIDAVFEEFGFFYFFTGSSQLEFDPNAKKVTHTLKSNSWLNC

Interstitial collagenase = molecular target: T3, Interstitial collagenase (Homo sapiens, UniProt P03956); experiment: Inhibition of MMP1
T3 sequence (P03956 whole entry): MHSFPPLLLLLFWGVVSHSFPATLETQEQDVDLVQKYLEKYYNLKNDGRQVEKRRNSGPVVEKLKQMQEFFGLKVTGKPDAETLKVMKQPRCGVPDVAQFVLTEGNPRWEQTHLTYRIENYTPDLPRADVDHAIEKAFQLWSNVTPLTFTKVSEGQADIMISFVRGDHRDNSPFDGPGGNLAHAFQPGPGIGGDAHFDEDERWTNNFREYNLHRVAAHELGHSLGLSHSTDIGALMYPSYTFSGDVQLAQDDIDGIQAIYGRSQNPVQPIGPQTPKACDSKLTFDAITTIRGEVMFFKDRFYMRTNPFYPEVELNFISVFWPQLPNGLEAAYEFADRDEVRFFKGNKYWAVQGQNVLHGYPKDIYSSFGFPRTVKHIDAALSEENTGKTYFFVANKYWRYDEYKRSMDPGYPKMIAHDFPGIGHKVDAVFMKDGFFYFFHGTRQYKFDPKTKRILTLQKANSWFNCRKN

HepG2 [3] = experiment: Induction of apoptosis in human HepG2 cells assessed as hyperacetylation of p53 after 24 hrs by Western blot analysis; format: functional, cell-based
Summary of the method: (§1)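 HepG2 cells are seeded at 2.7×10^5 cells/well in D7 medium (DMEM, 7% FBS), refed after 24 h, and after 1 h at 37 °C treated with DMSO or 1, 5 or 10 µM inhibitor. Lysis is in ice-cold 1% CHAPSO buffer (50 mM Hepes pH 7.4), 45 min at 4 °C. Immunoblots are probed for cleaved caspase 3 Asp175, acetyl-Lys373 p53, total p53 and GAPDH, detected by chemiluminescence, with band densitometry.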

HepG2 [4] = experiment: Induction of apoptosis in human HepG2 cells assessed as hyperacetylation of p53 at 1 to 10 uM by Western blot analysis; format: functional, cell-based; summary of the method: as §1
HepG2 [5] = experiment: Induction of apoptosis in human HepG2 cells assessed as cleavage of caspase 3 at 1 to 10 uM after 14 hrs by Western blot analysis; format: functional, cell-based; summary of the method: as §1
[6] = molecular target: T1, Matrix metalloproteinase-14; experiment: Inhibition of MMP14 assessed as activity remaining at […]
[7] = molecular target: T2, Matrix metalloproteinase-9; experiment: Inhibition of MMP9 assessed as activity remaining at […]
[8] = molecular target: T4, Interstitial collagenase (Homo sapiens) (UniProt P03956); experiment: Inhibition of MMP1 assessed as activity remaining at […]
T4 sequence (whole entry): T3 sequence (P03956 whole entry)

SH-SY5Y [9] = experiment: Cytotoxicity against retinoic acid-differentiated human SH-SY5Y cells assessed as cell survival at 20 uM; format: cell-based
Summary of the method: (§2)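 SH-SY5Y cells are differentiated for 7–8 days in 1% FBS medium with 10 µM retinoic acid, then seeded at 2×10^4 cells/well in 1% FBS medium with 5 µM RA. After 24 h they go into phenol-red-free 1% FBS/RA medium with DMSO or 0.5–50 µM inhibitor, without or with 100 µM LY294002, for 24 h. Readout: XTT viability as % survival vs vehicle, four replicates ± SD, one-way ANOVA with Dunnett.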

SH-SY5Y [10] = experiment: Neuroprotective activity against LY294002-induced stress in retinoic acid differentiated human SH-SY5Y cells assessed as cell survival at 1 uM; format: functional, cell-based; summary of the method: as §2
SH-SY5Y [11] = experiment: Neuroprotective activity against LY294002-induced stress in retinoic acid differentiated human SH-SY5Y cells assessed as cell survival at 0.5 uM; format: functional, cell-based; summary of the method: as §2

Row | Compound | pIC50 [1] | pIC50 [2] | pIC50 (Stromelysin-1) | pIC50 (Interstitial collagenase) | Activity (HepG2 [3]) | Activity (HepG2 [4]) | Activity (HepG2 [5]) | Activity [6] | Activity [7] | Activity [8] | Activity (SH-SY5Y [9]) | Activity (SH-SY5Y [10]) | Activity (SH-SY5Y [11])
1 | [N-]=[N+]=NCc1cc(N=[N+]=[N-])cc(C(=O)Nc2ccc(-c3cc(C(=O)NCCCCCCC(=O)NO)no3)cc2)c1 | 5.03 | 4.64 | 4.92 | 3.97 | inactive | inactive | Active | – | – | – | – | – | –
2 | [N-]=[N+]=NCc1cc(Cn2cc(NC(=O)CCCCCCC(=O)NO)cn2)cc(N=[N+]=[N-])c1 | – | – | – | – | – | – | – | > 70% | > 70% | > 70% | Toxic | Active | Active
